# Assay results from different studies.
# Lines come from different studies, so protocols differ.
# Target: Tyrosine-protein kinase Yes (YES1, Homo sapiens, UniProt P07947)
Compound,read-out,technique,tested at,remaining binding [%]
O=C(N[C@H]1CCCCC/C=C\C2C[C@@]2(C(=O)O)NC(=O)[C@@H]2C[C@@H](Oc3ccncc3)CN2C1=O)OC1CCCC1 (stereo partly shown),binding,competition with immobilised ligand,1 µM,100
Cc1cnc(Nc2ccc(C(=O)N3CCC(N4CCCC4)CC3)cc2)nc1-c1cc2ccccc2s1,binding,competition with immobilised ligand,1 µM,43
O=C(NCc1ncc(C(F)(F)F)cc1Cl)c1ccc2c(c1)C1(CCS(=O)(=O)CC1)[C@H](C1CC1)N2S(=O)(=O)c1ccc(F)cc1,cell-free assay,competition with immobilised ligand,1 µM,90
O=C(NCCCN1CCOCC1)c1ccc(Nc2nccc(-c3cc4ccccc4s3)n2)cc1,binding,competition with immobilised ligand,1 µM,91
COc1cnc(Nc2cccc(S(N)(=O)=O)c2)nc1N1CCN(c2ccccc2)CC1,binding,competition with immobilised ligand,1 µM,89
CN(C)c1nccc(-c2cnc3ncccn23)n1,binding,,1 µM,88
Cc1c(C(=O)O)cc(-c2ccc(C3CCNCC3)cc2)c2ccc(-c3ccc(C(F)(F)F)cc3)cc12,cell-free assay,competition with immobilised ligand,1 µM,100
CNC(=O)[C@@H]1CC[C@@H](n2c(-c3ccc4cnccc4c3)nc3ccc(C(=O)NCc4cccc(C(N)=O)c4)cc32)C1,binding,competition with immobilised ligand,1 µM,100
CC1CCCN1c1nccc(-c2cnn3ncccc23)n1 (stereo not shown),binding,,1 µM,89
O=C(NCC1CCOCC1)c1n[nH]cc1NC(=O)c1c(F)cccc1F,binding,competition with immobilised ligand,1 µM,99
CN1CCN(c2ccc(Nc3nccc(-c4ccccc4)n3)cc2C(F)(F)F)CC1,binding,,10 µM,56
COc1ccnn2ncc(-c3ccnc(N(C)C)n3)c12,binding,,1 µM,100
O=C(NCCCN1CCOCC1)c1ccc(Nc2ncc(Cl)c(-c3ccc(Cl)s3)n2)cc1,binding,competition with immobilised ligand,1 µM,76
Cc1ccc(-n2nc(C(C)(C)C)cc2NC(=O)Nc2ccc(-n3c(N)c(C(N)=O)c4nc5ccc(NCCCN)cc5nc43)cc2)cc1,cell-free assay,competition with immobilised ligand,1 µM,1.9
COc1ncc2cc3ccccc3nc2c1C#N,cell-free assay,competition with immobilised ligand,5 µM,100
CC(=O)Nc1c(C(C)=O)c(=O)n(C)c2nc(-c3ccc(Cl)cc3Cl)c(-c3ccc(Cl)cc3)cc12,cell-free assay,competition with immobilised ligand,1 µM,100
N[C@H]1CCN(c2nccc(-c3cnn4ncccc34)n2)C1,binding,,1 µM,91
CC(=O)C1=C(C)N(c2cccc(C(F)(F)F)c2)C(=O)N[C@@H]1c1ccc(C#N)nc1,cell-free assay,competition with immobilised ligand,1 µM,81.1
Nc1ncc2c(n1)-c1c([nH]c3ccc(C#CC4CC4)cc13)CCCC2,binding,competition with immobilised ligand,1 µM,100
CN(c1ccnc(CNc2nc(Nc3ccc4c(c3)CC(=O)N4)ncc2C(F)(F)F)n1)S(C)(=O)=O,cell-free assay,competition with immobilised ligand,1 µM,77
C[C@H]1CCN(c2nccc(-c3cnn4ncccc34)n2)C1,binding,,1 µM,94
Cc1c(NC(=O)c2cc(C(N)=O)nc3cc(F)ccc23)c(C(F)(F)F)nn1Cc1ccc(C#N)cc1,cell-free assay,competition with immobilised ligand,1 µM,66
CN(CCCC(F)(F)F)c1nccc(-c2cnn3ncccc23)n1,binding,,1 µM,94
CN([C@@H]1CCc2c(CC(=O)O)c3cc(S(C)(=O)=O)ccc3n2C1)S(=O)(=O)c1ccc(F)cc1,cell-free assay,competition with immobilised ligand,1 µM,88
FC(F)(F)Oc1cccc(-c2cnc3ccc(-c4ccncc4)nn23)c1,binding,competition with immobilised ligand,5 µM,81
